ChEMBL document CHEMBL1765047, “Synthesis and in vivo evaluation of (S)-6-(4-fluorophenoxy)-3-((1-[11C]methylpiperidin-3-yl)methyl)-2-o-tolylquinazolin-4(3H)-one, a potential PET tracer for growth hormone secretagogue receptor (GHSR)” (Bioorg Med Chem, 2011)

Key:
Lung [1] = assay: Drug uptake in CD1 mouse lung at 0.1 mCi, iv after 30 mins by gamma scintillation counting; assay type: ADME, organism-based; settings: in vivo, 0.5 h
Procedure, shortened: (§1)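 Baseline whole-body distribution in male CD1 mice (23-28 g). Tracer 0.1 mCi in 0.2 mL saline (~4000 mCi/μmol) into lateral tail vein. Cervical dislocation at 10, 30 or 90 min; organs dissected on ice, weighed, gamma-counted alongside injectate aliquots as standards. Reported as %ID/g tissue, mean ± SD, n=5.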

[2] = Drug uptake in CD1 mouse adrenal at 0.1 mCi, iv after 30 mins by gamma scintillation counting; assay type: ADME, organism-based, Adrenal gland; settings: in vivo, 0.5 h; procedure, shortened: as §1
[3] = Drug uptake in CD1 mouse testis at 0.1 mCi, iv after 30 mins by gamma scintillation counting; assay type: ADME, organism-based; settings: in vivo, 0.5 h; procedure, shortened: as §1
Muscle tissue [4] = assay: Drug uptake in CD1 mouse muscle at 0.1 mCi, iv after 30 mins by gamma scintillation counting; assay type: ADME, organism-based; settings: in vivo, 0.5 h; procedure, shortened: as §1
Liver [5] = assay: Drug uptake in CD1 mouse liver at 0.1 mCi, iv after 30 mins by gamma scintillation counting; assay type: ADME, organism-based; settings: in vivo, 0.5 h; procedure, shortened: as §1
Blood [6] = assay: Drug uptake in CD1 mouse blood at 0.1 mCi, iv after 90 mins by gamma scintillation counting; assay type: ADME, organism-based; settings: in vivo, 1.5 h; procedure, shortened: as §1
Heart [7] = assay: Drug uptake in CD1 mouse heart at 0.1 mCi, iv after 90 mins by gamma scintillation counting; assay type: ADME, organism-based; settings: in vivo, 1.5 h; procedure, shortened: as §1
Lung [8] = assay: Drug uptake in CD1 mouse lung at 0.1 mCi, iv after 90 mins by gamma scintillation counting; assay type: ADME, organism-based; settings: in vivo, 1.5 h; procedure, shortened: as §1
[9] = Drug uptake in CD1 mouse adrenal at 0.1 mCi, iv after 90 mins by gamma scintillation counting; assay type: ADME, organism-based, Adrenal gland; settings: in vivo, 1.5 h; procedure, shortened: as §1
[10] = Drug uptake in CD1 mouse testis at 0.1 mCi, iv after 90 mins by gamma scintillation counting; assay type: ADME, organism-based; settings: in vivo, 1.5 h; procedure, shortened: as §1
Muscle tissue [11] = assay: Drug uptake in CD1 mouse muscle at 0.1 mCi, iv after 90 mins by gamma scintillation counting; assay type: ADME, organism-based; settings: in vivo, 1.5 h; procedure, shortened: as §1
Liver [12] = assay: Drug uptake in CD1 mouse liver at 0.1 mCi, iv after 90 mins by gamma scintillation counting; assay type: ADME, organism-based; settings: in vivo, 1.5 h; procedure, shortened: as §1
Blood [13] = assay: Drug uptake in CD1 mouse blood at 0.1 mCi, iv after 90 mins in presence of (S)-6-(4-Fluorophenoxy)-3-(piperidin-3-ylmethyl)-2-o-tolylquinazolin-4(3H)-one; assay type: ADME, organism-based; settings: in vivo, 1.5 h
Procedure, shortened: (§2)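 Blockade arm: male CD1 mice (23-28 g) given 1 mg/kg blocker s.c. in saline/alcohol 9:1, or vehicle alone, 15 min before tail-vein tracer (0.1 mCi in 0.2 mL saline, ~4000 mCi/μmol). Killed by cervical dislocation at 90 min; organs dissected on ice, weighed, gamma-counted against injectate standards; %ID/g tissue, mean ± SD, n=5.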

Heart [14] = assay: Drug uptake in CD1 mouse heart at 0.1 mCi, iv after 90 mins in presence of (S)-6-(4-Fluorophenoxy)-3-(piperidin-3-ylmethyl)-2-o-tolylquinazolin-4(3H)-one; assay type: ADME, organism-based; settings: in vivo, 1.5 h; procedure, shortened: as §2
Lung [15] = assay: Drug uptake in CD1 mouse lung at 0.1 mCi, iv after 90 mins in presence of (S)-6-(4-Fluorophenoxy)-3-(piperidin-3-ylmethyl)-2-o-tolylquinazolin-4(3H)-one; assay type: ADME, organism-based; settings: in vivo, 1.5 h; procedure, shortened: as §2
[16] = Drug uptake in CD1 mouse adrenal at 0.1 mCi, iv after 90 mins in presence of (S)-6-(4-Fluorophenoxy)-3-(piperidin-3-ylmethyl)-2-o-tolylquinazolin-4(3H)-one; assay type: ADME, organism-based, Adrenal gland; settings: in vivo, 1.5 h; procedure, shortened: as §2
[17] = Drug uptake in CD1 mouse testis at 0.1 mCi, iv after 90 mins in presence of (S)-6-(4-Fluorophenoxy)-3-(piperidin-3-ylmethyl)-2-o-tolylquinazolin-4(3H)-one; assay type: ADME, organism-based; settings: in vivo, 1.5 h; procedure, shortened: as §2
Muscle tissue [18] = assay: Drug uptake in CD1 mouse muscle at 0.1 mCi, iv after 90 mins in presence of (S)-6-(4-Fluorophenoxy)-3-(piperidin-3-ylmethyl)-2-o-tolylquinazolin-4(3H)-one; assay type: ADME, organism-based; settings: in vivo, 1.5 h; procedure, shortened: as §2
Heart [19] = assay: Drug uptake in CD1 mouse heart at 0.1 mCi, iv after 30 mins by gamma scintillation counting; assay type: ADME, organism-based; settings: in vivo, 0.5 h; procedure, shortened: as §1
Liver [20] = assay: Drug uptake in CD1 mouse liver at 0.1 mCi, iv after 90 mins in presence of (S)-6-(4-Fluorophenoxy)-3-(piperidin-3-ylmethyl)-2-o-tolylquinazolin-4(3H)-one; assay type: ADME, organism-based; settings: in vivo, 1.5 h; procedure, shortened: as §2
Cerebellum = assay: Drug uptake in CD1 mouse cerebellum at 0.1 mCi, iv after 10 mins by gamma scintillation counting; assay type: ADME, organism-based; settings: in vivo
Procedure, shortened: (§3)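 Baseline regional brain study in male CD1 mice (23-28 g) injected via tail vein with 0.1 mCi tracer in 0.2 mL saline (~4000 mCi/μmol). Killed at 10, 30, 60 or 90 min; brain regions dissected on ice, weighed and gamma-counted with injectate standards. Reported as %ID/g tissue, mean ± SD, n=3.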

Hypothalamus = assay: Drug uptake in CD1 mouse hypothalamus at 0.1 mCi, iv after 10 mins by gamma scintillation counting; assay type: ADME, organism-based; settings: in vivo; procedure, shortened: as §3
Hippocampus = assay: Drug uptake in CD1 mouse hippocampus at 0.1 mCi, iv after 10 mins by gamma scintillation counting; assay type: ADME, organism-based; settings: in vivo; procedure, shortened: as §3
Cortex = assay: Drug uptake in CD1 mouse cortex at 0.1 mCi, iv after 10 mins by gamma scintillation counting; assay type: ADME, organism-based; settings: in vivo; procedure, shortened: as §3

Cc1ccccc1-c1nc2ccc(Oc3ccc(F)cc3)cc2c(=O)n1C[C@H]1CCCN([11CH3])C1
Drug uptake (Lung [1]): 24.02 % ID/g | Drug uptake [2]: 10.77 % ID/g | Drug uptake [3]: 1.39 % ID/g | Drug uptake (Muscle tissue [4]): 3.02 % ID/g | Drug uptake (Liver [5]): 14.6 % ID/g | Drug uptake (Blood [6]): 2.01 % ID/g | Drug uptake (Heart [7]): 2.94 % ID/g | Drug uptake (Lung [8]): 14.74 % ID/g | Drug uptake [9]: 7.87 % ID/g | Drug uptake [10]: 1.96 % ID/g | Drug uptake (Muscle tissue [11]): 2.09 % ID/g | Drug uptake (Liver [12]): 13.46 % ID/g | Drug uptake (Blood [13]): 2.01 % ID/g | Drug uptake (Heart [14]): 3.74 % ID/g | Drug uptake (Lung [15]): 16.28 % ID/g | Drug uptake [16]: 10.02 % ID/g | Drug uptake [17]: 2.25 % ID/g | Drug uptake (Muscle tissue [18]): 2.22 % ID/g | Drug uptake (Heart [19]): 3.91 % ID/g | Drug uptake (Liver [20]): 14.77 % ID/g | Drug uptake (Cerebellum): 0.63 % ID/g | Drug uptake (Hypothalamus): 0.56 % ID/g | Drug uptake (Hippocampus): 0.6 % ID/g | Drug uptake (Cortex): 0.63 % ID/g
